Assay outcomes from PubChem BioAssay.
T cruzi growth-1 = T. cruzi intracellular proliferation inhibitors, primary screen, cell-based, beta-gal Tulahuen parasites, NIH3T3 host, luminescence. inhibition, % at 8.34 µM. T. cruzi beta-gal in NIH3T3, GalScreen luminescence, 90 h. actives 5.9% (n = 77,000);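 active means mean inhibition above about 93%, with at least 55% of replicates each passing it, limit read from the data, passing the limit was not always enough; inconclusive means only one of those two conditions holds; inactive means neither condition holds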
KDM4C inh = inhibitors of GASC-1 (KDM4C) histone demethylase, primary screen, biochemical, single concentration HTS. actives 0.15% (n = 96,000). Lysine-specific demethylase 4C (Homo sapiens), Q9H3R0. GST-KDM4C 2-372, H3K9me3 peptide, LANCE TR-FRET. inhibition, % at 12.5 µM;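 active means mean replicate inhibition above about 25%, with at least 55% of replicates also reaching it, limit read from the data, passing the limit was not always enough; inconclusive means only one of those two conditions met; inactive means neither condition met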
Target sequence (Q9H3R0 2-372 limits assumed): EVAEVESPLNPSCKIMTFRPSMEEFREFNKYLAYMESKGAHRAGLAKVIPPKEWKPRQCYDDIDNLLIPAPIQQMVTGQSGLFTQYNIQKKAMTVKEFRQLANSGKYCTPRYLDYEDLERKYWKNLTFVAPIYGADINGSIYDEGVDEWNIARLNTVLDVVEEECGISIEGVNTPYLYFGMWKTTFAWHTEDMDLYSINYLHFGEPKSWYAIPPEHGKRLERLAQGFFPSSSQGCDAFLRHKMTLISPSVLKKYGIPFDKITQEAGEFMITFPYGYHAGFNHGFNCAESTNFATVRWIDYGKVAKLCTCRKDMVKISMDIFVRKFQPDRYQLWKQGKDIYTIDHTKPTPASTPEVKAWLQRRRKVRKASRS
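System – N-terminal GST-fused human GASC-1 (KDM4C) fragment, residues 2-372 · Input – enzyme final amount 10 nM · Technique – LANCE TR-FRET, Eu antibody, ULight-streptavidin, EDTA, ex 340 nm, em 618/671 nm · Medium – HEPES buffer, pH 7.5, plus ascorbate · Incubation – enzyme reaction 30 min, then detection 60 min, both room temperature · Reagent – H3K9me3 peptide with Fe(II)/2OG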
Pf Dd2 inh = P. falciparum Dd2 growth inhibitors, primary screen, SYBR Green fluorescence, single dose replicates | 72 h; active compounds read low | activity change, % at 10 µM | actives 2.3% (n = 94,000) | AID 1159554, 2015; in the data active means activity change below about -80%; inconclusive means no clear call, values can overlap the other calls
IDH1 mut inh = inhibitors of IDH1 R132H reductase, primary screen, biochemical, plate reader, single point; Isocitrate dehydrogenase [NADP] cytoplasmic (Homo sapiens), O75874; AID 624101, 2012; diaphorase/resazurin fluorescence, 60 min; actives 0.18% (n = 70,000); inhibition, % at 10 µM; in the data active means inhibition above about 34%; inconclusive means no clear call, values can overlap the other calls; inactive means below about 11%;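 further: 0% = DMSO and 100% = no enzyme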
T cruzi growth-2 = T. cruzi intracellular proliferation inhibitors, confirmation, cell-based, NIH3T3 host, beta-gal parasite, luminescence, cherry-pick; shares compounds with T cruzi growth-1; T. cruzi beta-gal in NIH3T3, GalScreen luminescence, 90 h; inhibition, % at 8.35 µM; actives 72% (n = 5,600); AID 651739, 2012;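 active means mean replicate inhibition above about 95% and at least 55% of replicates individually reaching it, limit read from the data; inconclusive means only one of the two criteria is met; inactive means neither criterion is met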
T cruzi growth-3 = inhibitors of intracellular T. cruzi replication, confirmation, NIH3T3 host cells, beta-gal parasites, cherry-pick, set 2; inhibition, % at 2.09 µM; actives 21% (n = 5,600); shares compounds with T cruzi growth-1; AID 651740, 2012; T. cruzi beta-gal in NIH3T3, GalScreen luminescence, 90 h;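 active means mean inhibition above about 95%, with at least 55% of replicates also reaching it, limit read from the data; inconclusive means meets just one of the two conditions; inactive means meets neither condition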;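 further: plate controls were neutral control median for no effect and positive control median for full effect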
3T3 cytotox = cytotoxicity in mouse NIH/3T3 fibroblasts, confirmation, cytotoxicity control for T. cruzi proliferation inhibitor project, cell-based, cherry-pick, single point; cytotoxicity (signal decrease), % at 8.35 µM; NIH/3T3 viability, CellTiter-Glo ATP luminescence, 90 h; actives 14% (n = 5,600); shares compounds with T cruzi growth-1;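 active means mean signal decrease across replicates above about 35% based on untreated-well scatter, with enough replicates individually passing, limit read from the data; inconclusive means no rule stated though some were filed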;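 further: 0% = median of neutral control wells and 100% = median of positive control wells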
NIH3T3 tox 2 = NIH/3T3 fibroblast cytotoxicity, confirmation, cytotoxicity control, cell-based, cherry-pick, single point, set 2; shares compounds with T cruzi growth-1; AID 651744, 2012; NIH/3T3 viability, CellTiter-Glo ATP luminescence, 90 h; actives 56% (n = 5,600); inhibition, % at 24.9 µM;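 active means mean loss of cell viability signal at or above a set limit, and enough replicates individually reaching it; inconclusive means meets only the mean limit or only the replicate share; inactive means meets neither condition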;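 further: 0% = median of neutral control wells and 100% = median of positive control wells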
* marks the source's active call; other numbers are inactive results; ? = inconclusive; nt = no result shown. An excerpt weighted towards active compounds, which were near 5.8% of everything screened.

SMILES	T cruzi growth-1	KDM4C inh	Pf Dd2 inh	IDH1 mut inh	T cruzi growth-2	T cruzi growth-3	3T3 cytotox	NIH3T3 tox 2
COc1ccc(-c2nnc(SCC(=O)Nc3cccc(C(C)=O)c3)n2-c2ccccc2)cc1	nt	nt	nt	-1	nt	nt	nt	nt
O=C(C[C@H]1CC[C@H]2[C@@H](COC[C@@H](O)CN2Cc2ccc3c(c2)OCO3)O1)Nc1ccc(-c2ccccc2)cc1	113*	4	-40	nt	99*	85	31	69*
COc1ccc(OCC(=O)Nc2cc(OC)c(Cl)cc2OC)cc1	nt	nt	nt	0	nt	nt	nt	nt
COCC#Cc1ccc2c(c1)O[C@H](CN(C)S(=O)(=O)c1ccc(F)cc1)[C@H](C)CN([C@@H](C)CO)S2(=O)=O	101*	5	-53	2	76	18	9	55*
Cc1ccc(S(=O)(=O)N(C)C[C@@H]2OCCCC[C@H](C)Oc3ccc(NC(=O)C4CCCCC4)cc3C(=O)N([C@@H](C)CO)C[C@@H]2C)cc1	55	0	-74	1	nt	nt	nt	nt
O=C(C1CCCC1)N1CCCCN2[C@H](C1)[C@@H](c1ccc(C#CC3(O)CCCC3)cc1)[C@@H]2CO	70	nt	-41	nt	nt	nt	nt	nt
C[C@@H]1CCCCO[C@H](CN(C)C(=O)C2CCCCC2)[C@H](C)CN([C@@H](C)CO)C(=O)c2cc(NC(=O)Nc3ccc(C(F)(F)F)cc3)ccc2O1	118*	0	-59	nt	98*	118*	-18	-2
C[C@H](CO)N1C[C@H](C)[C@H](CN(C)C(=O)Nc2ccc(C(F)(F)F)cc2)OCCCC[C@H](C)Oc2ccc(NC(=O)Nc3ccc(C(F)(F)F)cc3)cc2C1=O	126*	-1	24	nt	102*	117*	7	13
N#C[C@@H]1[C@H](c2ccc(C#CC3CC3)cc2)[C@@H](CO)N1S(=O)(=O)c1ccccc1	?	0	-70	nt	103*	109*	8	-4
C[C@@H]1CN([C@@H](C)CO)C(=O)Cc2cc(N(C)C)ccc2O[C@@H]1CN(C)Cc1ccc(Cl)c(Cl)c1	67	nt	0	0	nt	nt	nt	nt
O=C(CC1(O)C(=O)N(Cc2ccccc2)c2ccccc21)c1ccccc1[N+](=O)[O-] (stereo unspecified)	nt	nt	nt	2	nt	nt	nt	nt
Cc1ccc(NC(=O)COc2ccccc2)c(NC(=O)c2cccs2)c1	nt	nt	nt	0	nt	nt	nt	nt
Cc1ccc(S(=O)(=O)Nc2cccc3c2O[C@@H](CN(C)Cc2ccc(C(=O)Nc4ccccc4N)cc2)[C@H](C)CN([C@@H](C)CO)C3=O)cc1	nt	3	-72	nt	nt	nt	nt	nt
CCC1(CC)C(=O)N(CC(=O)OC)C(=O)N(C)C1=S	nt	nt	nt	0	nt	nt	nt	nt
C[C@H]1CCCCO[C@H](CN(C)Cc2ccc(C(F)(F)F)cc2)[C@@H](C)CN([C@@H](C)CO)C(=O)c2cc(NS(=O)(=O)c3cccs3)ccc2O1	113*	2	-22	nt	98*	107*	-14	103*
C[C@@H]1CN([C@H](C)CO)C(=O)Cc2cc(NC(=O)Nc3ccc(F)cc3)ccc2O[C@@H]1CN(C)CC1CCCCC1	69	1	-33	-11	nt	nt	nt	nt
COc1ccccc1NC(=O)C1=C(C)Nc2ncnn2C1c1ccccc1OCc1ccccc1 (stereo unspecified)	nt	nt	nt	0	nt	nt	nt	nt
Cc1[nH]cnc1/C=N/NC(=O)c1ccccc1O	nt	nt	nt	-1	nt	nt	nt	nt
CC(=O)N1[C@@H]2c3ccc(C4=CCCC4)c(=O)n3C[C@H]1[C@H](CO)[C@H]2C(=O)N[C@H](C)c1ccccc1	101*	1	3	nt	-16	8	12	4
C[C@H]1CCCCO[C@H](CN(C)S(=O)(=O)c2cccs2)[C@@H](C)CN([C@@H](C)CO)C(=O)c2cc(NS(=O)(=O)c3ccc(Cl)cc3)ccc2O1	103*	-1	-58	nt	106*	77	-27	-14
Cc1cccc(-c2ccc([C@H]3[C@@H](CO)N4CCCCN(Cc5cccnc5)C[C@@H]34)cc2)c1	120*	0	-9	nt	?	74	22	103*
COc1cccc(C#Cc2ccc([C@@H]3[C@@H](C#N)N(C(=O)c4ccccn4)[C@@H]3CO)cc2)c1	108*	-3	-28	nt	108*	78	1	-32
CC1=Nc2ccc(C)cc2/C1=C\c1c(N)n2nc(S(=O)(=O)CC(C)C)sc2nc1=O	nt	nt	nt	-5	nt	nt	nt	nt
C[C@@H]1CN([C@H](C)CO)C(=O)Cc2cc(NC(=O)Nc3ccc4c(c3)OCO4)ccc2O[C@H]1CN(C)Cc1ccc(C(=O)Nc2ccccc2N)cc1	47	0	5	0	nt	nt	nt	nt
CC(C)C#Cc1ccc([C@H]2[C@H]3CN(S(=O)(=O)Cc4ccccc4)CCCCN3[C@H]2CO)cc1	110*	0	-3	nt	106*	46	27	21
C[C@@H]1CN([C@H](C)CO)S(=O)(=O)c2ccc(C#CC3CC3)cc2O[C@@H]1CN(C)C(=O)Nc1cc(F)ccc1F	105*	-1	-32	-1	109*	55	-15	-1
CC(C)NC(=O)N1CCCCN2[C@H](CO)[C@H](c3ccc(C#CC4CC4)cc3)[C@H]2C1	110*	1	-5	nt	113*	55	8	66*
C[C@H](CO)N1C[C@H](C)[C@@H](CN(C)S(=O)(=O)c2ccccc2F)Oc2cc(C#Cc3ccccc3)ccc2S1(=O)=O	123*	-2	-74	1	107*	116*	3	?
C[C@@H]1CN([C@@H](C)CO)C(=O)c2cc(NC(=O)Nc3ccc4c(c3)OCO4)ccc2O[C@@H](C)CCCCO[C@@H]1CN(C)C	26	2	nt	nt	nt	nt	nt	nt
